From ChEMBL document CHEMBL1122125, “Synthesis and in vivo antitumor activity of potential 5-fluorouracil prodrugs” (1982)

Columns and labels:
Format in all cases: functional
Mus musculus [1] = assay: Antitumor activity was determined for median survival of mice against P-388 leukemia in mice at a dose of 150 mg/kg
In short: (§1)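 Male B6D2F1J mice implanted ip with 10⁶ P-388 cells on day 0; test agents given ip on days 1–4 (qd × 4) in sterile saline, or in 10% Tween 80 for the lipophilic thioether. Groups of 5 treated mice, with 10–17 untreated controls per experiment. Mice weighed on days 1 and 7 to give the 7-day weight change in g and %. Survival recorded in days as median and range.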

Mus musculus [2] = assay: Antitumor activity was determined for 7-day average percent weight change against P-388 leukemia in mice at a dose of 300 mg/kg
In short: (§2)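 Male B6D2F1J mice given 10⁶ P-388 cells ip on day 0, then treated ip once daily on days 1-4 (qd × 4), 5 mice per dose group. Compounds dosed in sterile saline, except one lipophilic thioether given in 10% Tween 80. Mice weighed on days 1 and 7; mean weight per mouse on day 1 and 7-day weight change reported in g and as percent.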

Mus musculus [3] = assay: Antitumor activity was determined for median survival of mice against P-388 leukemia in mice at a dose of 300 mg/kg; in short: as §1
Mus musculus [4] = assay: Antitumor activity was determined for average weight on day 1 against P-388 leukemia in mice at a dose 150 of mg/kg; in short: as §2
Mus musculus [5] = assay: Percent increase in life span against P-388 leukemia in mice was determined at a dose of 600 mg/kg; details: P388
In short: (§3)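 Male B6D2F1J mice, 5 per dose group, received 10⁶ P-388 cells ip on day 0. Dosing was ip qd × 4 on days 1-4 in sterile saline, or 10% Tween 80 for the butyl thioether. Median survival times of treated (T) and untreated control (C, 10-17 mice) groups were compared: %ILS = [(T/C) − 1]100. Weights taken on days 1 and 7.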

Mus musculus [6] = assay: Antitumor activity was determined for survival range of mice against P-388 leukemia in mice at a dose of 680 mg/kg; in short: as §1
Mus musculus [7] = assay: Antitumor activity was determined for median survival of mice against P-388 leukemia in mice at a dose of 340 mg/kg; in short: as §1
Mus musculus [8] = assay: Antitumor activity was determined for survival range of mice against P-388 leukemia in mice at a dose of 75 mg/kg
In short: (§4)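 Male B6D2F1J mice, 5 per dose group, implanted ip with 10⁶ P-388 leukemia cells on day 0. Drug given ip daily on days 1-4 (qd × 4) in sterile saline, or in 10% Tween 80 for the butyl thioether. Survival range recorded in days. Untreated control groups had 10-17 animals per experiment. Mice weighed on days 1 and 7.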

Mus musculus [9] = assay: Antitumor activity was determined for median survival of mice against P-388 leukemia in mice at a dose of 170 mg/kg; in short: as §1
Mus musculus [10] = assay: Antitumor activity was determined for 7-day average percent weight change against P-388 leukemia in mice at a dose of 170 mg/kg; in short: as §2
Mus musculus [11] = assay: Antitumor activity was determined for survival range of mice against P-388 leukemia in mice at a dose of 150 mg/kg; in short: as §1
Mus musculus [12] = assay: Antitumor activity was determined for 7-day average percent weight change against P-388 leukemia in mice at a dose of 85 mg/kg; in short: as §2
Mus musculus [13] = assay: Antitumor activity was determined for average weight on day 1 against P-388 leukemia in mice at a dose of 340 mg/kg
In short: (§5)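 Male B6D2F1J mice, groups of 5, inoculated ip with 10⁶ P-388 cells on day 0. Drug given ip on days 1-4 (qd × 4) in sterile saline, or in 10% Tween 80 for the poorly water-soluble thioether. Average weight per mouse recorded on day 1, with reweighing on day 7 for percent weight change. Untreated control groups had 10-17 animals per experiment.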

Mus musculus [14] = assay: Antitumor activity was determined for survival range of mice against P-388 leukemia in mice at a dose of 85 mg/kg; in short: as §4
Mus musculus [15] = assay: Percent increase in life span against P-388 leukemia in mice was determined at a dose of 170 mg/kg; details: P388; in short: as §3
Mus musculus [16] = assay: Antitumor activity was determined for survival range of mice against P-388 leukemia in mice at a dose of 300 mg/kg; in short: as §1
Mus musculus [17] = assay: Percent increase in life span against P-388 leukemia in mice was determined at a dose of 85 mg/kg; details: P388; in short: as §3
L1210 = assay: Evaluated for cytotoxicity against L1210 mouse leukemia cells; details: read-out: ID50 (the source's name)
In short: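 L1210 murine leukemia cells in Eagle's minimal essential medium with 15% fetal calf serum, streptomycin (100 μg/mL), penicillin (100 units/mL) and 0.05 mM 2-mercaptoethanol. Cells counted by Coulter counter after 48 h exposure. ID50 is the 50% growth-inhibitory dose. Triplicate assays, standard deviation ±10%.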

Mus musculus [18] = assay: Antitumor activity was determined for average weight on day 1 against P-388 leukemia in mice at a dose of 170 mg/kg; in short: as §5
Mus musculus [19] = assay: Antitumor activity was determined for median survival of mice against P-388 leukemia in mice at a dose of 85 mg/kg; in short: as §1
Mus musculus [20] = assay: Antitumor activity was determined for survival range of mice against P-388 leukemia in mice at a dose of 170 mg/kg; in short: as §1
Mus musculus [21] = assay: Percent increase in life span against P-388 leukemia in mice was determined at a dose of 75 mg/kg; details: P388; in short: as §3
Mus musculus [22] = assay: Antitumor activity was determined for average weight on day 1 against P-388 leukemia in mice at a dose of 300 mg/kg; in short: as §5
Mus musculus [23] = assay: Antitumor activity was determined for median survival of mice against P-388 leukemia in mice at a dose of 600 mg/kg; in short: as §1
Mus musculus [24] = assay: Percent increase in life span against P-388 leukemia in mice was determined at a dose of 340 mg/kg; details: P388; in short: as §3
Mus musculus [25] = assay: Antitumor activity was determined for 7-day average percent weight change against P-388 leukemia in mice at a dose of 600 mg/kg; in short: as §2
Mus musculus [26] = assay: Percent increase in life span against P-388 leukemia in mice was determined at a dose of 150 mg/kg; details: P388; in short: as §3
Mus musculus [27] = assay: Percent increase in life span against P-388 leukemia in mice was determined at a dose of 300 mg/kg; details: P388; in short: as §3
Mus musculus [28] = assay: Antitumor activity was determined for average weight on day 1 against P-388 leukemia in mice at a dose of 85 mg/kg; in short: as §5
Mus musculus [29] = assay: Antitumor activity was determined for average 7-day weight change against P-388 leukemia in mice at a dose of 340 mg/kg; in short: as §2
Mus musculus [30] = assay: Antitumor activity was determined for average 7-day weight change against P-388 leukemia in mice at a dose of 680 mg/kg; in short: as §2
Mus musculus [31] = assay: Antitumor activity was determined for survival range of mice against P-388 leukemia in mice at a dose of 600 mg/kg; in short: as §1
Mus musculus [32] = assay: Antitumor activity was determined for average weight on day 1 against P-388 leukemia in mice at a dose of 600 mg/kg; in short: as §5
Mus musculus [33] = assay: Antitumor activity was determined for 7-day average percent weight change against P-388 leukemia in mice at a dose of 75 mg/kg; in short: as §2
Mus musculus [34] = assay: Antitumor activity was determined for survival range of mice against P-388 leukemia in mice at a dose of 340 mg/kg; in short: as §1
Mus musculus [35] = assay: Antitumor activity was determined for average 7-day weight change against P-388 leukemia in mice at a dose of 85 mg/kg; in short: as §2

## CC[C@H]1OC(n2cc(F)c(=O)[nH]c2=O)[C@H](O)[C@@H]1O (stereo partly specified)
Mus musculus [1]
  Survival median: 17
Mus musculus [2]
  Weight change: 3%
Mus musculus [3]
  Survival median: 17
Mus musculus [4]
  Average weight: 25.8 g mouse-1
Mus musculus [5]
  ILS at 600 mg/kg: 63%
Mus musculus [6]
  Survival range: 16
Mus musculus [7]
  Survival median: 16
Mus musculus [8]
  Survival range: 14
Mus musculus [9]
  Survival median: 14
Mus musculus [10]
  Weight change: 6%
Mus musculus [11]
  Survival range: 15
Mus musculus [12]
  Weight change: 5%
Mus musculus [13]
  Average weight: 27.8 g mouse-1
Mus musculus [14]
  Survival range: 13
Mus musculus [15]
  ILS at 170 mg/kg: 27%
Mus musculus [16]
  Survival range: 17
Mus musculus [17]
  ILS at 85 mg/kg: 18%
L1210
  IC50: 19 µM
Mus musculus [18]
  Average weight: 26.4 g mouse-1
Mus musculus [19]
  Survival median: 13
Mus musculus [20]
  Survival range: 13
Mus musculus [21]
  ILS at 75 mg/kg: 36%
Mus musculus [22]
  Average weight: 23.2 g mouse-1
Mus musculus [23]
  Survival median: 18
Mus musculus [24]
  ILS at 340 mg/kg: 45%
Mus musculus [25]
  Weight change: -10%
Mus musculus [26]
  ILS at 150 mg/kg: 54%
Mus musculus [27]
  ILS at 300 mg/kg: 54%
Mus musculus [28]
  Average weight: 26.2 g mouse-1
Mus musculus [29]
  Average weight: 1.4 g mouse-1
Mus musculus [30]
  Average weight: -1.4 g mouse-1
Mus musculus [31]
  Survival range: 17
Mus musculus [32]
  Average weight: 23.2 g mouse-1
Mus musculus [33]
  Weight change: 9%
Mus musculus [34]
  Survival range: 15
Mus musculus [35]
  Average weight: 1.2 g mouse-1
